Activity calls are given as the source filed them. The calls are words filed in the database; no cut-off is given here.
How the values were obtained:
[1] = molecular target: T1, Adenosine deaminase (Bos taurus) (UniProt P56658); experiment: Activity of calf intestine adenosine deaminase assessed as deamination after 48 hrs; set-up: concentration or dose not given beside the values
T1 sequence (whole entry): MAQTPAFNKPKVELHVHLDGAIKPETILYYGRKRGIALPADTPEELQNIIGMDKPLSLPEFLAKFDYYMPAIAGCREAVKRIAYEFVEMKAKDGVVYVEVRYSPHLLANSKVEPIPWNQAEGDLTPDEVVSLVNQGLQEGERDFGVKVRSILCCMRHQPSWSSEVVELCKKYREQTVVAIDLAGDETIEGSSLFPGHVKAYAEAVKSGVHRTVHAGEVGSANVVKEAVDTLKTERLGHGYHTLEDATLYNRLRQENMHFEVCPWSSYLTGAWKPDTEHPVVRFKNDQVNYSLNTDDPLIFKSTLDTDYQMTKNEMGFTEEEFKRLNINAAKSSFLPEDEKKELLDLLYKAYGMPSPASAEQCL
In short: (§1)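 Substrate (2 µmol) stirred with calf intestine ADA (1.7 units) in 0.05 M Na2HPO4, pH 7.5, 0.6 mL total. Aliquots withdrawn, diluted with buffer, and UV spectra recorded. Deamination followed as the fall in absorbance at 260 nm, expressed as percent deaminated at 24 h and 48 h.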

Hepatitis C virus = experiment: Antiviral activity against Hepatitis C virus; format: functional, organism-based; details: Hepacivirus hominis
HFF [2] = experiment: (§2) Cytotoxicity against HFF cells by neutral red uptake assay; format: cell-based; details: human, hff
In short: (§3)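 Uninfected HFF cells, run alongside the HCMV cytopathic effect inhibition assay. Cytotoxicity read by neutral red uptake.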

Human gammaherpesvirus 4 = experiment: Antiviral activity against Epstein-Barr virus infected in human Akata cells by DNA hybridization assay; format: functional, organism-based; details: human gammaherpesvirus 4, Akata
In short: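 EBV DNA hybridization assay run in Akata cells; EC50 by DNA hybridization.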

Human betaherpesvirus 5 [3] = experiment: Antiviral activity against Human cytomegalovirus AD169 infected in human foreskin fibroblast cells assessed as inhibition of virus-induced cytopathic effect; format: functional, organism-based; details: Human betaherpesvirus 5, AD169, Fibroblast
In short: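 HCMV strain AD169 grown in human foreskin fibroblasts; cytopathic effect (CPE) inhibition assay gives EC50; cytotoxicity taken by neutral red uptake.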

Hepatitis B virus = experiment: Antiviral activity against Hepatitis B virus; format: functional, organism-based
Human betaherpesvirus 5 [4] = experiment: Antiviral activity against Human cytomegalovirus Towne infected in human foreskin fibroblast cells by plaque reduction assay; format: functional, organism-based; details: Human betaherpesvirus 5, Towne
In short: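 HCMV Towne in human foreskin fibroblasts, plaque reduction assay; EC50 from plaque counts; cytotoxicity scored visually in uninfected HFF used for the plaque assays.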

[5] = Cytotoxicity against human Akata cells; format: cell-based
[6] = molecular target: T1, Adenosine deaminase (Bos taurus); experiment: Activity of calf intestine adenosine deaminase assessed as deamination after 24 hrs; set-up: concentration or dose not given beside the values; in short: as §1
Human betaherpesvirus 5 [7] = experiment: Antiviral activity against Human cytomegalovirus E8 with phosphotransferase UL97 two point mutation by plaque reduction assay; format: functional, organism-based; details: Human betaherpesvirus 5, E8
In short: (§4)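 Plaque reduction in HFF cells with UL97-mutant HCMV raised from Towne: E8 (two point mutations in UL97, selected by growth in synadenol) and 2696r (truncated UL97, selected in cyclopropavir). Four drug concentrations tested in duplicate; EC50 from plaque counts.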

Human betaherpesvirus 5 [8] = experiment: Antiviral activity against cyclopropavir-resistant Human cytomegalovirus isolate 2696r with phosphotransferase UL97 mutation by plaque reduction assay; format: functional, organism-based; details: Human betaherpesvirus 5, isolate 2696r; in short: as §4
Murid betaherpesvirus 1 = experiment: Antiviral activity against Murine cytomegalovirus infected in mouse embryonic fibroblast cells by plaque reduction assay; format: functional, organism-based; details: Murid betaherpesvirus 1, Fibroblast
In short: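 MCMV plaque reduction assay in mouse embryonic fibroblast (MEF) cells; EC50 from plaque counts.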

HFF [9] = experiment: (§5) Cytotoxicity against HFF cells by plaque reduction assay; format: cell-based; details: human, hff
In short: (§6)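 Cytotoxicity scored visually in uninfected HFF cells run alongside the HCMV plaque reduction assays.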

[10] = as §5; format: cell-based; details: human, HFF cells; in short: as §6
[11] = as §2; format: cell-based; details: human, HFF cells; in short: as §3
MEF = experiment: Cytotoxicity against MEF cells; format: cell-based; details: mouse
Human alphaherpesvirus 2 = experiment: Antiviral activity against HSV2 infected in human foreskin fibroblast cells; format: functional, organism-based
Human alphaherpesvirus 3 = experiment: Antiviral activity against Varicella zoster virus infected in human foreskin fibroblast cells; format: functional, organism-based; details: Human alphaherpesvirus 3, Fibroblast
[12] = Cytotoxicity against african green monkey BSC1 cells; format: cell-based; details: chlorocebus aethiops, bsc-1
Human alphaherpesvirus 1 [13] = experiment: Antiviral activity against HSV1 infected in african green monkey BSC1 cells by ELISA; format: functional, organism-based; details: Human alphaherpesvirus 1, BSC-1
Human alphaherpesvirus 1 [14] = experiment: Antiviral activity against HSV1 infected in human foreskin fibroblast cells; format: functional, organism-based

Row | SMILES | Activity [1] [%] | Activity (Hepatitis C virus) | CC50 (HFF [2]) [µM] | EC50 (Human gammaherpesvirus 4) [µM] | EC50 (Human betaherpesvirus 5 [3]) [µM] | Activity (Hepatitis B virus) | EC50 (Human betaherpesvirus 5 [4]) [µM] | CC50 ([5]; akata) [µM] | Activity [6] [%] | further results
1 | Nc1ncnc2c1ncn2/C=C1/C[C@@H]1[C@@H](O)CO | 80 | inactive | > 300 | 43 | > 60 | inactive | > 100 | 55 | 65 | 
2 | Nc1nc2c(ncn2/C=C2/C[C@@H]2[C@@H](O)CO)c(=O)[nH]1 |  | inactive |  | > 20 | > 300 | inactive | > 100 | 56 |  | 
3 | Nc1nc2c(ncn2/C=C2/C[C@H]2[C@H](O)CO)c(=O)[nH]1 |  | inactive |  | > 20 | > 300 | inactive | > 100 | 62.6 |  | 
4 | Nc1nc2c(ncn2COC(CO)CO)c(=O)[nH]1 [GANCICLOVIR] |  | inactive |  |  | 0.04 | inactive | 1.2 |  |  | EC50 (Human betaherpesvirus 5 [7]): 22 µM; EC50 (Human betaherpesvirus 5 [8]): 42 µM; EC50 (Murid betaherpesvirus 1): 5.5 µM
5 | Nc1nc2c(ncn2/C=C2\C[C@@H]2[C@H](O)CO)c(=O)[nH]1 |  | inactive | > 300 | > 20 | > 60 | inactive | > 100 | 67 |  | 
6 | Nc1ncnc2c1ncn2/C=C1\C[C@H]1[C@H](O)CO | 85 | inactive | 194 | 9.8 | > 60 | inactive | > 100 | 72.7 | 65 | 
7 | Nc1nc2c(ncn2COCCO)c(=O)[nH]1 [ACYCLOVIR] |  | inactive |  | 3.3 |  | inactive |  |  |  | CC50 ([5]; Akata cells): > 100 µM
8 | Nc1ncnc2c1ncn2/C=C1/C[C@H]1[C@@H](O)CO | 0 | inactive |  | 52.6 | > 60 | inactive | > 100 | 61.5 | 0 | 
9 | Nc1nc2c(ncn2/C=C2\C[C@@H]2[C@@H](O)CO)c(=O)[nH]1 |  | inactive |  | 18 | > 300 | inactive | > 100 | 61 |  | 
10 | Nc1ncnc2c1ncn2/C=C1/C[C@H]1[C@H](O)CO | 0 | inactive | 206 | 60 | > 60 | inactive | > 100 | 93.5 | 0 | 
11 | Nc1nc2c(ncn2/C=C2/C[C@@H]2[C@H](O)CO)c(=O)[nH]1 |  | inactive |  | 43 | > 300 | inactive | > 100 | 54 |  | 
12 | Nc1nc2c(ncn2/C=C2\C[C@H]2[C@H](O)CO)c(=O)[nH]1 |  | inactive |  | 58.7 | > 300 | inactive | > 100 | 86.6 |  | CC50 (HFF [9]): > 300 µM
13 | Nc1ncnc2c1ncn2/C=C1\C[C@@H]1[C@H](O)CO | 100 | inactive |  | > 20 | > 60 | inactive | > 100 | 57 | 85 | CC50 (HFF [9]): > 100 µM
14 | Nc1ncnc2c1ncn2/C=C1/C[C@@H]1[C@H](O)CO | 80 | inactive |  | > 20 | 300 | inactive | > 100 | 50.5 | 45 | 
15 | Nc1nc2c(ncn2/C=C2\C[C@H]2[C@@H](O)CO)c(=O)[nH]1 |  | inactive | 298 | 40 | > 60 | inactive | > 100 | 75 |  | 
16 | Nc1nc(O)c2ncn(COC(CO)CO)c2n1 [GANCICLOVIR] |  |  |  |  |  |  |  |  |  | CC50 [10]: > 100 µM; CC50 [11]: > 100 µM
17 | Nc1nc2c(ncn2/C=C2/CC2(CO)CO)c(=O)[nH]1 [FILOCICLOVIR] |  | inactive |  | 0.22 | 0.49 | inactive | 0.46 |  |  | EC50 (Human betaherpesvirus 5 [7]): 8 µM; EC50 (Human betaherpesvirus 5 [8]): 28 µM; CC50 [10]: > 100 µM; CC50 [11]: > 100 µM
18 | Nc1ncnc2c1ncn2/C=C1\C[C@H]1[C@@H](O)CO | 100 | inactive | 264 | 17 | > 60 | inactive | > 100 | 73 | 100 | 
19 | Nc1ncnc2c1ncn2/C=C1\C[C@@H]1[C@@H](O)CO | 100 | inactive |  | 50.4 | > 300 | inactive | > 100 | 50.6 | 100 | 
20 | Nc1nc2c(ncn2/C=C2/C[C@H]2[C@@H](O)CO)c(=O)[nH]1 |  | inactive | 299 | 8 | 7.5 | inactive | 6.8 | 78 |  | Activity (MEF): Not Active; EC50 (Human betaherpesvirus 5 [7]): 72 µM; Activity (Human alphaherpesvirus 2): inactive; EC50 (Human betaherpesvirus 5 [8]): > 100 µM; CC50 (HFF [9]): > 100 µM; EC50 (Human alphaherpesvirus 3): 47 µM; CC50 [12]: > 100 µM; EC50 (Human alphaherpesvirus 1 [13]): 50 µM; EC50 (Murid betaherpesvirus 1): 11.3 µM; Activity (Human alphaherpesvirus 1 [14]): inactive

Reference: ChEMBL document CHEMBL1138503, “(Z)- and (E)-2-(1,2-dihydroxyethyl)methylenecyclopropane analogues of 2'-deoxyadenosine and 2'-deoxyguanosine. Synthesis of all stereoisomers, absolute configuration, and antiviral activity” (J Med Chem, 2009)
